Consider 1 substance from article PMC7814465 (Cell reports, 2020).

One experiment has as its system TNPO1 (His-TNPO1). In words: SDD-AGE oligomer formation, TNPO1. To be noted: 10-fold molar excess: 2 μM importin, 20 μM TMR-DPR, pH 7.5, 200 mM NaCl, 1 h RT. Type of experiment: biochemical.
For a further experiment, the system named is GAPDH in HeLa cytosol. As to the kind of experiment: Sedimentation assay from HeLa cytosol, GAPDH. It is filed as biochemical. To be noted: highest GR/PR concentrations.
Experiment [1] deals with shuttling reporter (NLS and nuclear export signal). To be noted: HeLa cells incubated with peptides; ref Shi et al., 2017; cited from earlier work.
A further experiment concerns Impb. To be noted: FRET sensors and bead Halo assays; ref Hayes et al., 2019; cited from earlier work.
The subject of the next experiment is Impα3 (His-Impα3). As to the kind of experiment: SDD-AGE oligomer formation, Impα3. To be noted: 10-fold molar excess: 2 μM importin, 20 μM TMR-DPR, pH 7.5, 200 mM NaCl, 1 h RT. Type of experiment: biochemical, rat.
Another experiment concerns Imp7. In words: Pull-down from HeLa cytosol, Imp7. Type of experiment: binding. To be noted: biotinylated peptide, western blot. An outline of the steps: (§1)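 Biotin-DPR bait (5 μg per 10 μl beads) immobilised overnight with 2 mg/ml ovalbumin. Prey bound in B-buffer with 2 mg/ml BSA, washed without BSA, eluted in 2× SDS loading buffer. Two independent replicates.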
The test system of another experiment is CRM1. In words: Sedimentation assay, CRM1. It is filed as biochemical. In a few lines:
(§2)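 Protein was 1 µM purified NTR alone, or 500 nM Impα with 500 nM Impβ. Samples were centrifuged 15 min at 21,000 g, 4°C. Equal volumes of supernatant and pellet were analysed by SDS-PAGE with Sypro-Ruby stain or western blot.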

The subject of experiment [2] is TDP-43 (TDP-43-Tev-MBP/MBP-Tev-TDP-43-GFP). In words: TDP-43 condensate formation with DPRs, microscopy. To be noted: TMR-labeled DPR, equimolar (1x) or two-fold (2x), 2 μM TDP-43/TDP-43-GFP, Tev cleavage, 200 mM NaCl, pH 7.5. It is filed as biochemical. An outline of the steps: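 Size-exclusion-purified TDP-43-MBP-His (2 μM) was mixed with substoichiometric MBP-TDP-43-GFP-His (1:4–1:5). Condensates were imaged by laser scanning confocal microscopy.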

For another experiment, the system named is Impα3. In words: Pull-down from HeLa cytosol, Impα3. It is filed as binding. To be noted: biotinylated peptide, western blot. An outline of the steps:
as §1

For another experiment, the system named is Impβ. In words: Pull-down from HeLa cytosol, Impβ. It is filed as binding. To be noted: biotinylated peptide, western blot. An outline of the steps:
as §1
(Immunoblotting shows a protein as a band on a membrane.)

For experiment [3], the system named is Impβ (His-S-Impβ, in the absence of Impα). As to the kind of experiment: Sedimentation assay, Impβ alone. It is filed as biochemical. An outline of the steps: as §2
Setting [4] is: 10-fold molar excess of TMR-labeled DPR, n = 3.
Where [5] appears, read: extremely high concentrations (up to 40x).

For the substance “poly-PR: arginine-rich dipeptide repeat protein species; in the experiments mostly PR25”, the “oligomer formation of TNPO1 (SDS-resistant)” value in the experiment on TNPO1 (His-TNPO1) is listed as “SDS-resis-tant oligomers”. In addition, the “precipitation of GAPDH from HeLa cytosol” value in the experiment with GAPDH in HeLa cytosol is given as “not precipitated”. In addition, the “import of shuttling reporter” value in experiment [1] was “reduced import”. For the same substance, in the experiment on Impb, the “direct binding to Impb in vitro” value is given as “direct binding”. Moreover, in the experiment on Impα3 (His-Impα3), the “oligomer formation of Impα3 (SDS-resistant)” value was “SDS-resis-tant oligomers”. For the same substance, the binding in pull-down entry in the experiment with Imp7 is “bound equally to both poly-GR and poly-PR”; in the experiment with Impα3, “bound equally to both poly-GR and poly-PR”; in the experiment with Impβ, “bound equally to both poly-GR and poly-PR”. Moreover, the “solubility of CRM1” value in the experiment on CRM1 (setting [4]) is on record as “remained mainly soluble”. In addition, the “precipitation of CRM1, titration” value in the experiment with CRM1 (setting [5]) is reported as “only partial or no precipitation”. The TDP-43 condensate formation entry in experiment [2] is on record as “formation of condensates”. Besides, the “solubility of Impβ” value in [3] (setting [4]) is “remained mainly soluble”. In experiment [3] (setting [5]), the “precipitation of Impβ, titration” value is given as “only partial or no precipitation”.
